Measurements published in PubChem BioAssay.
The source made the active and inactive calls.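 The calls were made as follows, unless noted: active = viability at or below 10% of carrier control in both of two separate runs; inconclusive = viability at or below 10% in only one of the two runs; inactive = the rest.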

How the values were obtained:
[1] = reducers of endogenous Her2 protein level, primary screen, SKBR3 breast tumor cells, AlphaScreen, ATP viability (AID 461;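 active = Her2 level under about 52% in both replicate screens, with viability over 70% of control, limit read from the data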;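 as to Her2 level: lower value means less Her2 protein in the cells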;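 as to viability: percent of carrier control wells set as 100% viability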); conditions: 18-24 h, measured here: SKBR3 viability, ATP luminescence, at 10 µM
[2] = target: Receptor tyrosine-protein kinase erbB-2 (Homo sapiens) (UniProt P04626); test: as above; conditions: 18-24 h, at 10 µM, stronger effect = lower value
Receptor tyrosine-protein kinase erbB-2 (Homo sapiens), sequence (P04626 whole entry, looked up): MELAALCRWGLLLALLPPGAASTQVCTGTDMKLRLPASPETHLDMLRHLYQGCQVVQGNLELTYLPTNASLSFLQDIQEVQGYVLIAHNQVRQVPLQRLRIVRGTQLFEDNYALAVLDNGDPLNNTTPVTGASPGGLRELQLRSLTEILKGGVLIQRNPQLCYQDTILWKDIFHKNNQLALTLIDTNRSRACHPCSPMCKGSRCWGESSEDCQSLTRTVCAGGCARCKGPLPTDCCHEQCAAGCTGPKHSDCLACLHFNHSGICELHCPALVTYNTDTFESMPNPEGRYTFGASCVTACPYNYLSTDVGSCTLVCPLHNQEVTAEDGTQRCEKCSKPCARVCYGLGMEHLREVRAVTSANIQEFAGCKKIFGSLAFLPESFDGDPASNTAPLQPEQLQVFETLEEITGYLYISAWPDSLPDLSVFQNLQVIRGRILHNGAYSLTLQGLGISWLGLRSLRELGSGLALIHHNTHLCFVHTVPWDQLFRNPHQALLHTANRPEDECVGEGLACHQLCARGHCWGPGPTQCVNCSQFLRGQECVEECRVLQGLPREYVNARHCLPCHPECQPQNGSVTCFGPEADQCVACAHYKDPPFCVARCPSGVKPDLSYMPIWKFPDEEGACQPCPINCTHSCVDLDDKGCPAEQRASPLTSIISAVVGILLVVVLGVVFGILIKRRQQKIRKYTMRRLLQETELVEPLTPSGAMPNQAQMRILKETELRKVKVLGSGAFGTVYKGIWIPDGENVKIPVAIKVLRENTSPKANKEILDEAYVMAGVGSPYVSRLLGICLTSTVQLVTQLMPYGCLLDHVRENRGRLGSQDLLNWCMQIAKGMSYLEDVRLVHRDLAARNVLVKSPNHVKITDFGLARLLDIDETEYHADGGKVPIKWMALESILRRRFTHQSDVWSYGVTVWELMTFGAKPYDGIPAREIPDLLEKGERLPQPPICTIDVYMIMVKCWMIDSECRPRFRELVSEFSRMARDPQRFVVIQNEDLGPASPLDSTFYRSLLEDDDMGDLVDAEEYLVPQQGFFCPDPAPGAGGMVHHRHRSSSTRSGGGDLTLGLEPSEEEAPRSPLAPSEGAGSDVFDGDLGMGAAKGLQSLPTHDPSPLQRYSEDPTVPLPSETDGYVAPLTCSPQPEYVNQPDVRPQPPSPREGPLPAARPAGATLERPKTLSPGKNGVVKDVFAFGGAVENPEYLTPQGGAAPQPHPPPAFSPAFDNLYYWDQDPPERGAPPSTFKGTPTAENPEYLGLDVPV

[3] = SK-BR-3 cell growth inhibitors, pilot screen, 24 h, human (AID 572); conditions: SK-BR-3 viability, CellTiter-Glo luminescence, at 10 µM, stronger effect = lower value;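 also: compound exposure lasted between 18 and 24 h rather than exactly 24 h; 100% = carrier-treated control wells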
[4] = HUVEC growth inhibition – cell-based, human, primary screen (AID 575;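 active = viability at or below 30% in both replicate assays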;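 also: 100% = median of untreated cell wells with 0.1% DMSO on each plate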); conditions: HUVEC proliferation, CellTiter-Glo luminescence, 72 h; at 10 µM; stronger effect = lower value
Outline: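 Assay system: Primary human umbilical vein endothelial cells | Quantity: 1250 cells per well | Medium: Supplemented EBM, 2% fetal bovine serum | Detection: CellTiter-Glo luminescence measuring cellular ATP | Read-out: % viability vs DMSO wells | Plate: Collagen-coated 384-well format | Times: 72 h exposure, 37 °C, 5% CO2, 30 min RT equilibration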

[5] = growth inhibitors of H69AR lung tumor, primary screen, human, duplicate replicates (AID 580;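 active = viability at or under a set limit in both replicates, limit being median viability minus 3 SD, cut at about 48% in these data, passing the limit was not always enough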;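 also: 100% = mean luminescence of untreated wells and 0% = no signal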); conditions: H69AR lung tumor cells viability, ATP luminescence, 72 h; at 10 µM; stronger effect = lower value
[6] = reversal of MRP1-mediated doxorubicin resistance, pilot screen, H69AR cells, doxorubicin co-treatment (AID 601;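 active = viability loss from added drug above about 55%, and viability with drug at most 40%, in both replicates, limit read from the data, passing the limit was not always enough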); conditions: CellTiter-Glo, 72 h, at 10 µM; for differential viability (reversal): stronger effect = higher value
[7] = 384-well plate pilot, post-Golgi transport modulator project, inhibition of yeast transport mutant growth (AID 636; in the data active = inhibition above about 31%); conditions: absorbance 615 nm, about 18 h, stronger effect = higher value
[8] = growth suppression of yeast trafficking mutant, preliminary HTS, modulators of trafficking downstream of Golgi apparatus project, 1536-format plate, OD 615 nm (AID 637; in the data active = inhibition above about 30%); conditions: yeast transport mutant growth, absorbance 615 nm, 18 h; stronger effect = higher value
[9] = H69AR cells + 2 uM doxorubicin, measured here: viability with 2 uM doxorubicin, stronger effect = lower value
[10] = H69AR cells, compound alone cytotoxicity

| SMILES | viability [1] [%] | Her2 level [2] | viability [3] | viability [4] | viability [5] | differential viability (reversal) ([6]; H69AR cells + 2 uM doxorubicin) | viability [6, 9] [%] | viability [6, 10] [%] | inhibition [7] | inhibition [8] |
| --- | --- | --- | --- | --- | --- | --- | --- | --- | --- | --- |
| Cc1nc(/N=C(\N)Nc2ccccc2)nc2ccccc12 | 91.5 | 67.5% (inactive) | 91.5% (inactive) | 74.5% (inactive) | 78.7% (inactive) | -21% (inactive) | 99.7 | 78.7 | -0.26% (inactive) | 10.5% (inactive) |
| CCc1nccn1S(=O)(=O)c1ccc(C)c(C)c1 | 119 | 92.5% (inactive) | 119% (inactive) | 96.7% (inactive) | 99.6% (inactive) | 12.7% (inactive) | 86.9 | 99.6 | -4.86% (inactive) | 16.2% (inactive) |
| Cc1ccc(NC(=O)CCC(=O)OCC(F)(F)C(F)F)cc1 | 98 | 106% (inactive) | 98% (inactive) | 117% (inactive) | 103% (inactive) | -1.04% (inactive) | 104 | 103 | -0.65% (inactive) | -7.67% (inactive) |
| COc1ccc(C2CC(=O)c3cnc(NC(=O)c4ccccc4OC)nc3C2)c(OC)c1 (stereo not given) | 97.5 | 49% (active) | 97.5% (inactive) | 75.1% (inactive) | 87% (inactive) | -5.78% (inactive) | 92.7 | 87 | -5.07% (inactive) | 1.15% (inactive) |
| Cc1cc(NC(=O)COc2cccc(Oc3ccccc3)c2)no1 | 75.5 | 90% (inactive) | 75.5% (inactive) | 50.9% (inactive) | 22.4% (active) | -38.2% (inactive) | 60.6 | 22.4 | -0.38% (inactive) | 3.33% (inactive) |
| O=C(CSc1nnnn1-c1ccc2c(c1)OCO2)NCc1cccs1 | 88 | 90.5% (inactive) | 88% (inactive) | 93.2% (inactive) | 86.8% (inactive) | -7.04% (inactive) | 93.8 | 86.8 | -5.68% (inactive) | -1.64% (inactive) |
| CCCC(=O)Nc1cc(C)c(NC(=O)c2ccccn2)cn1 | 90.5 | 92.5% (inactive) | 90.5% (inactive) | 92.2% (inactive) | 99.4% (inactive) | 9.38% (inactive) | 90.1 | 99.4 | -5.06% (inactive) | -0.32% (inactive) |
| CC(=O)N(c1ccc(N(C(C)=O)S(=O)(=O)c2cccs2)cc1)S(=O)(=O)c1cccs1 | 90 | 104% (inactive) | 90% (inactive) | 85% (inactive) | 86% (inactive) | -22.3% (inactive) | 108 | 86 | -1.18% (inactive) | 1.15% (inactive) |
| O=C(CNS(=O)(=O)c1ccc(Br)s1)N1CCN(c2ncccn2)CC1 | 98.5 | 116% (inactive) | 98.5% (inactive) | 122% (inactive) | 94.6% (inactive) | -4.04% (inactive) | 98.7 | 94.6 | -4.87% (inactive) | -1.31% (inactive) |
| O=C(CSc1nnnn1C1CCCCC1)N1CCc2ccccc21 | 91 | 82.5% (inactive) | 91% (inactive) | 60.9% (inactive) | 87.1% (inactive) | -3.15% (inactive) | 90.2 | 87.1 | -3.87% (inactive) | -2.79% (inactive) |
| c1ccc(Cc2nnc3n2CCCCC3)cc1 | 99 | 90% (inactive) | 99% (inactive) | 93.9% (inactive) | 99.2% (inactive) | 1.42% (inactive) | 97.7 | 99.2 | -7.2% (inactive) | 0.82% (inactive) |
| CC(C)(C)n1nc2c(c1NC(=O)COc1ccc(Cl)cc1)CSC2 | 97.5 | 79.5% (inactive) | 97.5% (inactive) | 80.5% (inactive) | 91.4% (inactive) | -10.3% (inactive) | 102 | 91.4 | -5% (inactive) | -0.16% (inactive) |
| O=C1N(CCCCN2C(=O)C3(OCCO3)c3ccccc32)c2ccccc2C12OCCO2 | 100 | 84.5% (inactive) | 100% (inactive) | 73.2% (inactive) | 84.9% (inactive) | 11.1% (inactive) | 73.7 | 84.9 | -0.39% (inactive) | 11.5% (inactive) |
| Clc1ccc(OCc2nc(-c3ccccn3)no2)c(Br)c1 | 82.5 | 92.5% (inactive) | 82.5% (inactive) | 55.6% (inactive) | 102% (inactive) | 3.96% (inactive) | 98.4 | 102 | -0.26% (inactive) | -8.67% (inactive) |
| c1ccc(-n2ncc3c(N4CCCCC4)ncnc32)cc1 | 105 | 90.5% (inactive) | 105% (inactive) | 59.4% (inactive) | 70% (inactive) | 4.94% (inactive) | 65.1 | 70 | -3.6% (inactive) | -4.17% (inactive) |
| O=C(O)c1c[nH]c2ccc(S(=O)(=O)N3CCN(c4ccc(F)cc4)CC3)cc2c1=O | 93.5 | 124% (inactive) | 93.5% (inactive) | 91.6% (inactive) | 93.7% (inactive) | 10.9% (inactive) | 82.8 | 93.7 | 0.53% (inactive) | -6.45% (inactive) |

| SMILES | viability [1] [%] | Her2 level [2] | viability [3] | viability [4] | viability [5] | differential viability (reversal) ([6]; H69AR cells + 2 uM doxorubicin) | viability [6, 9] [%] | viability [6, 10] [%] | inhibition [7] | inhibition [8] |
| --- | --- | --- | --- | --- | --- | --- | --- | --- | --- | --- |
| O=C(O)CC1SC(=Nc2cccc(C(F)(F)F)c2)NC1=O (stereo not given) | 111 | 94.5% (inactive) | 111% (inactive) | 104% (inactive) | 103% (inactive) | 9.34% (inactive) | 93.2 | 103 | -1.45% (inactive) | 1.29% (inactive) |
| CCN(CC)C(=O)CSc1nnc([C@@H](N)Cc2ccccc2)o1 | 82 | 106% (inactive) | 82% (inactive) | 98.5% (inactive) | 98.2% (inactive) | 3.4% (inactive) | 94.8 | 98.2 | -1.87% (inactive) | 35.4% (active) |
| CCC(Sc1nc2sc(C(=O)OC)c(C)c2c(=O)n1N)C(=O)NCC1CCCO1 (stereo not given) | 102 | 88% (inactive) | 102% (inactive) | 94.2% (inactive) | 82.2% (inactive) | -5.51% (inactive) | 87.7 | 82.2 | -6.49% (inactive) | -1.27% (inactive) |
| O=C(Nc1ccccc1N1CCN(C(=O)c2ccc(Cl)cc2)CC1)c1cc2ccccc2o1 | 69.5 | 79.5% (inactive) | 69.5% (inactive) | 67.8% (inactive) | 85.5% (inactive) | 22.9% (inactive) | 62.6 | 85.5 | 2.53% (inactive) | 0.81% (inactive) |
| CCOC(=O)c1c(C)[nH]c(C(=O)COC(=O)C2CC2C)c1C (stereo not given) | 117 | 116% (inactive) | 117% (inactive) | 99.4% (inactive) | 102% (inactive) | 15.7% (inactive) | 85.8 | 102 | -4.93% (inactive) | 0.48% (inactive) |
| Cc1ncc(CSc2nc3ccccc3[nH]2)c(N)n1 | 104 | 92.5% (inactive) | 104% (inactive) | 115% (inactive) | 104% (inactive) | 16.8% (inactive) | 87.5 | 104 | -2.03% (inactive) | 1.43% (inactive) |
| CCn1c(=S)sc2nc(C)sc21 | 94 | 100% (inactive) | 94% (inactive) | 96.6% (inactive) | 93.7% (inactive) | 3.59% (inactive) | 90.1 | 93.7 | -4.27% (inactive) | 1.94% (inactive) |
| CCOC(=O)N1CCN(S(=O)(=O)c2ccc(Br)s2)CC1 | 103 | 112% (inactive) | 103% (inactive) | 100% (inactive) | 94.4% (inactive) | 7.92% (inactive) | 86.5 | 94.4 | -3.03% (inactive) | 2.95% (inactive) |
| Cc1cc(NC(=O)c2ccc3c(c2)C(=O)N(Cc2cccnc2)C3=O)no1 | 96.5 | 110% (inactive) | 96.5% (inactive) | 106% (inactive) | 102% (inactive) | 0.045% (inactive) | 102 | 102 | -1.07% (inactive) | 12.5% (inactive) |
| CC(=O)c1ccc(OC(=O)c2cccs2)cc1 | 86 | 94.5% (inactive) | 86% (inactive) | 94.1% (inactive) | 105% (inactive) | -5.42% (inactive) | 110 | 105 | -3.11% (inactive) | 3.61% (inactive) |
| Cc1ccc(/C=c2\sc3nc(-c4ccccc4Br)nn3c2=O)o1 | 89 | 85% (inactive) | 89% (inactive) | 110% (inactive) | 95.5% (inactive) | 6.48% (inactive) | 89 | 95.5 | -7.47% (inactive) | 10.7% (inactive) |
| COCCNC(=O)c1ccc2c(c1)nc(C)n2-c1cccc(F)c1 | 129 | 79.5% (inactive) | 129% (inactive) | 92.7% (inactive) | 90.5% (inactive) | -0.17% (inactive) | 90.6 | 90.5 | -0.92% (inactive) | 4.35% (inactive) |
| COC(=O)c1ccc(NC(=O)CN2C(=O)CSC2=O)cc1 | 104 | 93% (inactive) | 104% (inactive) | 90.1% (inactive) | 106% (inactive) | 12% (inactive) | 94.4 | 106 | -4.67% (inactive) | 2.3% (inactive) |
| CCCC(NC(=O)c1ccccc1)c1nc2ccccc2n1Cc1ccc(C(=O)OC)o1 (stereo not given) | 98 | 105% (inactive) | 98% (inactive) | 85.4% (inactive) | 95% (inactive) | 4.1% (inactive) | 90.9 | 95 | -2.76% (inactive) | -9.17% (inactive) |
| CCN1CCN(CCCNC(=O)C2c3ccccc3C(=O)N(C)C2c2ccc(OC)cc2)CC1 (stereo not given) | 102 | 99% (inactive) | 102% (inactive) | 95.9% (inactive) | 110% (inactive) | 16.8% (inactive) | 93.2 | 110 | -1.64% (inactive) | -0.79% (inactive) |
